Data: ChEMBL document CHEMBL5661979, “Pharmacological inhibition of BMK1 suppresses tumor growth through promyelocytic leukemia protein” (Cancer Cell, 2010)
Active and inactive are the calls of the source. The rule behind the calls is not given here.

How the values were obtained:
[1] = target: Mitogen-activated protein kinase 14 (Homo sapiens, UniProt Q16539); assay: Inhibition of P38a in human HeLa cells lysate pre incubated for 15 mins followed by ATP acyl phosphate probe addition and measured after 10 mins by LC-MS/MS analysis; format: subcellular
Mitogen-activated protein kinase 14, sequence (Q16539 whole entry): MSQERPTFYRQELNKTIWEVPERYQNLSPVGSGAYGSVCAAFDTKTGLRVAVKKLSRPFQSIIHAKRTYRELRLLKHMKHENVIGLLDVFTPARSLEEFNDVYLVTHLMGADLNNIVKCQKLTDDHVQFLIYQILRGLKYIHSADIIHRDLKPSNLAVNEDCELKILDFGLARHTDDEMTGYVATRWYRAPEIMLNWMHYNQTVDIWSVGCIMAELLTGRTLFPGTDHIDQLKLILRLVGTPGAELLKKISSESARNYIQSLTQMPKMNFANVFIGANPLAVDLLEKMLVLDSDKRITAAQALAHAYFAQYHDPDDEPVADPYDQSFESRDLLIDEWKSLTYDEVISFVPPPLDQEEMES

[2] = target: MAP/microtubule affinity-regulating kinase 3 (Homo sapiens, UniProt P27448); assay: Inhibition of MARK3 in human HeLa cells lysate at 2 uM pre incubated for 15 mins followed by ADP acyl phosphate probe addition and measured after 10 mins by LC-MS/MS analysis relative to control; format: subcellular; settings: time 25.0 min
MAP/microtubule affinity-regulating kinase 3, sequence (P27448 whole entry, looked up): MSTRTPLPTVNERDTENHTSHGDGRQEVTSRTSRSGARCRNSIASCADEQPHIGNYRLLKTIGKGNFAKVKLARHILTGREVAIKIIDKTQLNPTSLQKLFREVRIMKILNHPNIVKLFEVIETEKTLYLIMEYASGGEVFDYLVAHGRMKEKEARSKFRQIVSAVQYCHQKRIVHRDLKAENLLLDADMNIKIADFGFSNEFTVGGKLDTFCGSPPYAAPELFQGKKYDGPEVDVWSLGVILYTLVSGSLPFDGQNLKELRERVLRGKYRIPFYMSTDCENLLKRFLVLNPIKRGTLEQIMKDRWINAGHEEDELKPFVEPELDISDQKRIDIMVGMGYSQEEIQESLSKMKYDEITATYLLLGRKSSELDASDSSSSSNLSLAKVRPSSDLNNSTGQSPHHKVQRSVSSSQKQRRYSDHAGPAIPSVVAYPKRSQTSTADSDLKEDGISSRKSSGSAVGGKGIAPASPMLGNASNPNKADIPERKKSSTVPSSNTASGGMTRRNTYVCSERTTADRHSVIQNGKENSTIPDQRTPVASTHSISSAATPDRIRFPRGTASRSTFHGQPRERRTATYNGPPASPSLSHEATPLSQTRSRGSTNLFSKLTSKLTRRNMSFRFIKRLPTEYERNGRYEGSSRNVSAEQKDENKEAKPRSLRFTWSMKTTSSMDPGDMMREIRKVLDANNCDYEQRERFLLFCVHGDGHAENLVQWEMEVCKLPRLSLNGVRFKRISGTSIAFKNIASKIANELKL

RPS6KA1/RPS6KA2/RPS6KA3 = RPS6KA1/RPS6KA2/RPS6KA3 (Homo sapiens, UniProt P51812+Q15349+Q15418); assay: Inhibition of RSK1/2/3 in human HeLa cells lysate at 2 uM pre incubated for 15 mins followed by ATP acyl phosphate probe addition and measured after 10 mins by LC-MS/MS analysis relative to control; format: subcellular; settings: time 25.0 min
RPS6KA1/RPS6KA2/RPS6KA3, sequence (P51812 whole entry, looked up): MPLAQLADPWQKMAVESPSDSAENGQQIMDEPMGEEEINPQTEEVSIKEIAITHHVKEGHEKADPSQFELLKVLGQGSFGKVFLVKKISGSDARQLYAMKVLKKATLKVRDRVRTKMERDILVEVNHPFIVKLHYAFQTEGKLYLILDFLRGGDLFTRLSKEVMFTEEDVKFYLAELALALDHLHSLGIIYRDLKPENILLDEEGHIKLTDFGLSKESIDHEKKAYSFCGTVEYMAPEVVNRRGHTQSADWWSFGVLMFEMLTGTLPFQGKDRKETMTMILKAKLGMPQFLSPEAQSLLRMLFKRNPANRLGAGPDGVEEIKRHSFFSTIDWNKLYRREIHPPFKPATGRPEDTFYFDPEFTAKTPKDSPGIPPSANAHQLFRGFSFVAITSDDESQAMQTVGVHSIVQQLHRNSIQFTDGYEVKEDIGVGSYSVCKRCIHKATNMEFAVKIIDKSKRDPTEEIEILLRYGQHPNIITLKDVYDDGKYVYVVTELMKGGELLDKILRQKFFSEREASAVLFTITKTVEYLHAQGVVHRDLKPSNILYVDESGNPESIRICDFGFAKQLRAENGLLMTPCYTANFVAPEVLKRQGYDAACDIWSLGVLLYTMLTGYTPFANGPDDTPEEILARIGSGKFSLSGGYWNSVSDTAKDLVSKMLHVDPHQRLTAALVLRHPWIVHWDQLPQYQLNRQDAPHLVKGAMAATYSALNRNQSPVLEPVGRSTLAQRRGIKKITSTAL
RPS6KA1/RPS6KA2/RPS6KA3, sequence (Q15349 whole entry, looked up): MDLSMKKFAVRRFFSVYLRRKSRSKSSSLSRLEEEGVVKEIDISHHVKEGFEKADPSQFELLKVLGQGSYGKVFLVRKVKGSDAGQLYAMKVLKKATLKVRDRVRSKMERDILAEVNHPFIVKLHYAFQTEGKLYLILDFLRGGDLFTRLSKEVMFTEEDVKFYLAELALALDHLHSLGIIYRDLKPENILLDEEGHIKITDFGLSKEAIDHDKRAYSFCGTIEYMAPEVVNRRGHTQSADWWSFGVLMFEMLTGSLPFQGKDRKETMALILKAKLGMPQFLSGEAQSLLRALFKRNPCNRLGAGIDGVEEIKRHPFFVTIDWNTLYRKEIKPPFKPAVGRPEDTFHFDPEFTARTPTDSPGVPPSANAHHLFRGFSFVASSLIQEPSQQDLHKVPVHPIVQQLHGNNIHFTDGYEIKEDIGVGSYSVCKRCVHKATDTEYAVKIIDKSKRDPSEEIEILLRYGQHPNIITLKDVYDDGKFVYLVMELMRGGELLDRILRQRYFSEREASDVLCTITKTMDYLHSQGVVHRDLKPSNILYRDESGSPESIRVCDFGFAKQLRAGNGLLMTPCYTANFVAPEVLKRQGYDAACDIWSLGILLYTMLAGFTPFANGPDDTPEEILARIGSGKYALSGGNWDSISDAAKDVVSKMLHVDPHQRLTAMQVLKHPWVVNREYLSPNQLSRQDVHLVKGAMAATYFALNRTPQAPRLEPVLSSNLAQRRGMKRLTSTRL
RPS6KA1/RPS6KA2/RPS6KA3, sequence (Q15418 whole entry, looked up): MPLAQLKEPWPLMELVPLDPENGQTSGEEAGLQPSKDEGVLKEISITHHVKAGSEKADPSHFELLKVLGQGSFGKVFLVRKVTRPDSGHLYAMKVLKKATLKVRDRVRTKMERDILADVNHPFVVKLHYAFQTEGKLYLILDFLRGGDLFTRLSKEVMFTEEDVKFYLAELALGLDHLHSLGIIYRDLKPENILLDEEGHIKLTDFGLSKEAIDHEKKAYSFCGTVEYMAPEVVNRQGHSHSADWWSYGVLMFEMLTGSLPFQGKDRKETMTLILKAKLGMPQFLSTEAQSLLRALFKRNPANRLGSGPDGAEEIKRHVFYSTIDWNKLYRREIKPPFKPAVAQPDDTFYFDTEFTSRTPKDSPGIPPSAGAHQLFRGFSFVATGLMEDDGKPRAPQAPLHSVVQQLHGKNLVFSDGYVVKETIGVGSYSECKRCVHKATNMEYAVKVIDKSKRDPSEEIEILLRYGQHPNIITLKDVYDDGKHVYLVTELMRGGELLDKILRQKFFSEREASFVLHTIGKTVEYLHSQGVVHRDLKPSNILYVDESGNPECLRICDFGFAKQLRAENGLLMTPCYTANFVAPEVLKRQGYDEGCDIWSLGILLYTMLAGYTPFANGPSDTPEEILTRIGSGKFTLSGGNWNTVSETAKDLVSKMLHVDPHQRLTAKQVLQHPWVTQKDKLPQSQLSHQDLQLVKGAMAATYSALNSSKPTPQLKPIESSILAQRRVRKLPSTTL

Lewis lung carcinoma = assay: Antitumor activity against PML knock down mouse LL2 cells allografted in C57Bl/6 mouse assessed as reduction tumor growth at 50 mg/kg, ip administered on day 7 post implantation measured after 17 days; format: functional, organism-based; settings: time 10.0 day
[3] = target: Tyrosine-protein kinase CSK (Homo sapiens, UniProt P41240); assay: Inhibition of CSK in human HeLa cells lysate at 50 uM pre incubated for 15 mins followed by ATP acyl phosphate probe addition and measured after 10 mins by LC-MS/MS analysis relative to control; format: subcellular; settings: time 25.0 min
Tyrosine-protein kinase CSK, sequence (P41240 2-450 limits assumed): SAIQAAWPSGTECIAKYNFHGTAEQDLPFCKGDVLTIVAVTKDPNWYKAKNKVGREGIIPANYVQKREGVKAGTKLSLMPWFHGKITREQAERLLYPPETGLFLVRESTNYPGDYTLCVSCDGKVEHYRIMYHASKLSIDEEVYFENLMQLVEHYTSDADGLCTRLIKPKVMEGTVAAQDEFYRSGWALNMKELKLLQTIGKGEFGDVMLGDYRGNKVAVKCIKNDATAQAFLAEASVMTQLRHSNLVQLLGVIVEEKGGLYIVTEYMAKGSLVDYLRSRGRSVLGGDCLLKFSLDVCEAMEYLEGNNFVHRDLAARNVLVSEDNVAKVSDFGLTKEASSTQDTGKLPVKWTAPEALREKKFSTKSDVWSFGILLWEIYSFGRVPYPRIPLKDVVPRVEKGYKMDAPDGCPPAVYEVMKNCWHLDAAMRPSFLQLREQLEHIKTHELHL

[4] = Inhibition of MAP3K2/MAP3K3 in human HeLa cells lysate at 2 uM pre incubated for 15 mins followed by ADP acyl phosphate probe addition and measured after 10 mins by LC-MS/MS analysis relative to control; settings: 25 min, condition cancer
Activated CDC42 kinase 1 = Activated CDC42 kinase 1 (Homo sapiens, UniProt Q07912); assay: Inhibition of TNK2 (unknown origin) assessed as remaining activity at 10 uM by ATP-competition binding assay relative to control
[5] = target: Mitogen-activated protein kinase kinase kinase 11 (Homo sapiens, UniProt Q16584); assay: Inhibition of MLK3 in human HeLa cells lysate at 2 uM pre incubated for 15 mins followed by ATP acyl phosphate probe addition and measured after 10 mins by LC-MS/MS analysis relative to control; format: subcellular; settings: time 25.0 min
[6] = target: Mitogen-activated protein kinase 3 (Homo sapiens, UniProt P27361); assay: Inhibition of ERK1 in human HeLa cells lysate pre incubated for 15 mins followed by ADP acyl phosphate probe addition and measured after 10 mins by LC-MS/MS analysis; format: subcellular
[7] = target: Serine/threonine-protein kinase PLK1 (Homo sapiens, UniProt P53350); assay: Inhibition of PLK1 K1 site in human HeLa cells lysate pre incubated for 15 mins followed by ATP acyl phosphate probe addition and measured after 10 mins by LC-MS/MS analysis; format: subcellular
Serine/threonine-protein kinase PLK1, sequence (P53350 whole entry): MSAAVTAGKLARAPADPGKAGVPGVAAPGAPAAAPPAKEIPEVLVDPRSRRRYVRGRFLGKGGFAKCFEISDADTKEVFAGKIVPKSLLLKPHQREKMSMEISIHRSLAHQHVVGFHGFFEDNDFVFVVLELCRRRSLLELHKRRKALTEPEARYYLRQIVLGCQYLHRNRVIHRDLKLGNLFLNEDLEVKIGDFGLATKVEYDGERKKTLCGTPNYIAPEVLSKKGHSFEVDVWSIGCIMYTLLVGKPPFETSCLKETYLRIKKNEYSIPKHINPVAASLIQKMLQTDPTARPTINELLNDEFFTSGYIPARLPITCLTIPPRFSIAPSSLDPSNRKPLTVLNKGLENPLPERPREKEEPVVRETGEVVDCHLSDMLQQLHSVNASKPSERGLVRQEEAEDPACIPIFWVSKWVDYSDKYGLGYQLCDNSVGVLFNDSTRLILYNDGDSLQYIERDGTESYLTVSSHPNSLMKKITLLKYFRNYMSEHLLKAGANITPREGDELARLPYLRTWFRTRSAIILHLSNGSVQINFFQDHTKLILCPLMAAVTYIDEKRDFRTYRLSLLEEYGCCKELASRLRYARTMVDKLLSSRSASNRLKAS

[8] = target: T1, Serine/threonine-protein kinase Nek9 (Homo sapiens) (UniProt Q8TD19); assay: Inhibition of NEK9 in human HeLa cells lysate at 2 uM pre incubated for 15 mins followed by ATP acyl phosphate probe addition and measured after 10 mins by LC-MS/MS analysis relative to control; format: subcellular; settings: time 25.0 min
T1 sequence (whole entry): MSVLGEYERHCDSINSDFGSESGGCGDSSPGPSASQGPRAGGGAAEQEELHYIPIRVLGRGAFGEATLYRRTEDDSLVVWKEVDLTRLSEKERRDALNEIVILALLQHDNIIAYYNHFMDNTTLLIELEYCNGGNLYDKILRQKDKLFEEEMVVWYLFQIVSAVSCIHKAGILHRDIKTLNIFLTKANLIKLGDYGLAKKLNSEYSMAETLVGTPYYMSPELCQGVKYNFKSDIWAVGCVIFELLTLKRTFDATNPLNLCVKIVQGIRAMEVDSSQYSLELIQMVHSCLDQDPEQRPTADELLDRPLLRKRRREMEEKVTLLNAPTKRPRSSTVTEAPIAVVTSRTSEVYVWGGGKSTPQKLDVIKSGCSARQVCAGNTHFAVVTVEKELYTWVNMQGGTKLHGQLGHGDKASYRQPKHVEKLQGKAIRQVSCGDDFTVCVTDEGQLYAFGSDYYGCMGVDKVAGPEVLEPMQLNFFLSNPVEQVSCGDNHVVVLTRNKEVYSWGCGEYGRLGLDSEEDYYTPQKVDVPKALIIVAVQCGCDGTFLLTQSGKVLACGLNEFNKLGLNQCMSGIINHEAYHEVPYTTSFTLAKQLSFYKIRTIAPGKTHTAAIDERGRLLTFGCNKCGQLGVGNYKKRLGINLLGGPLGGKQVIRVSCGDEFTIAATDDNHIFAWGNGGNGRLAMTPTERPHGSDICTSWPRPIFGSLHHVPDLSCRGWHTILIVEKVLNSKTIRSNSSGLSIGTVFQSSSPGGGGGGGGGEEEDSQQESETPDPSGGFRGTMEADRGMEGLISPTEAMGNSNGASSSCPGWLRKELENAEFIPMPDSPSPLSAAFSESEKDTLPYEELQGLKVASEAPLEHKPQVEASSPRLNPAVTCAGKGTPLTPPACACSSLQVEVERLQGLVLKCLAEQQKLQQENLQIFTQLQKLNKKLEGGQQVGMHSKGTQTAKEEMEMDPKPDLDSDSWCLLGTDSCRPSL

[9] = target: Serine/threonine-protein kinase Nek3 (Homo sapiens, UniProt P51956); assay: Inhibition of NEK3 in human HeLa cells lysate pre incubated for 15 mins followed by ADP acyl phosphate probe addition and measured after 10 mins by LC-MS/MS analysis; format: subcellular
Serine/threonine-protein kinase Nek3, sequence (P51956 whole entry): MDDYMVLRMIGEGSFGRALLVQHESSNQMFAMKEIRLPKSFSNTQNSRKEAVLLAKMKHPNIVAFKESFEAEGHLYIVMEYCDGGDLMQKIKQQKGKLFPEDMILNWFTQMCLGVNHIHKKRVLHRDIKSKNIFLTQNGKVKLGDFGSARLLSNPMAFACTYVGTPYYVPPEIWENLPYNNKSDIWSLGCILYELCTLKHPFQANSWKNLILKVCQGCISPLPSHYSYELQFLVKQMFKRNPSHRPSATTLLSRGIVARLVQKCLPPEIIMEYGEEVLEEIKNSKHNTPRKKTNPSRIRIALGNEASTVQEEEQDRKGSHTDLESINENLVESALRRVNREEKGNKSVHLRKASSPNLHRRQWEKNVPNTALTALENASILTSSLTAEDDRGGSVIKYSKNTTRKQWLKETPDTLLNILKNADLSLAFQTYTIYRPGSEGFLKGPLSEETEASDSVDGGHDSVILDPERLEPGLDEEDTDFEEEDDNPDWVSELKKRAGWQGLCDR

[10] = target: Serine/threonine-protein kinase ATR (Homo sapiens, UniProt Q13535); assay: Inhibition of ATR in human HeLa cells lysate at 10 uM pre incubated for 15 mins followed by ATP acyl phosphate probe addition and measured after 10 mins by LC-MS/MS analysis relative to control; format: subcellular; settings: time 25.0 min
Procedure, shortened: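 KiNativ-type profiling in HeLa lysate (5 mg/mL total protein). Lysate preincubated 15 min with inhibitor at 50, 10, 2, 0.8 or 0 μM, then ATP or ADP acylphosphate probe added (5 μM final) for 10 min. Reaction stopped with urea and analysed by targeted MS, using up to four fragment ions per kinase peptide-probe conjugate. % inhibition calculated against untreated lysate. Duplicate reactions.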

AMPK alpha1/alpha2 = AMPK alpha1/alpha2 (Homo sapiens, UniProt P54646+Q13131); assay: Inhibition of AMPKalpha1/2 in human HeLa cells lysate pre incubated for 15 mins followed by ATP acyl phosphate probe addition and measured after 10 mins by LC-MS/MS analysis; format: subcellular
Procedure, shortened: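 HeLa cell lysates (5 mg/mL total protein) were preincubated with inhibitor at 0, 0.8, 2, 10 or 50 μM for 15 min. ATP or ADP acylphosphate probe was then added (5 μM final) for 10 min, and reactions were stopped with urea. Up to four fragment ions per kinase probe-peptide were quantified by targeted MS. % inhibition was taken relative to untreated lysate. Run in duplicate.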

[11] = target: Dual specificity mitogen-activated protein kinase kinase; MEK1/2 (Homo sapiens, UniProt P36507+Q02750); assay: Inhibition of MAP2K1/MAP2K2 in human HeLa cells lysate pre incubated for 15 mins followed by ADP acyl phosphate probe addition and measured after 10 mins by LC-MS/MS analysis; format: subcellular

CCOc1cc(N2CCC(O)CC2)ccc1Nc1ncc2c(n1)N(C)c1ccccc1C(=O)N2C
IC50 [1]: > 50 µM | inhibition [2]: -3.4% | inhibition (RPS6KA1/RPS6KA2/RPS6KA3): 11.6% | Activity (Lewis lung carcinoma): inactive | inhibition [3]: 0.9% | inhibition at 2 µM [4]: 4.6% | Activity (Activated CDC42 kinase 1): 17% | inhibition [5]: 5.3% | IC50 [6]: > 50 µM | IC50 [7]: > 50 µM | inhibition [8]: 3% | IC50 [9]: > 50 µM | inhibition [10]: 6.7% | IC50 (AMPK alpha1/alpha2): > 50 µM | IC50 [11]: > 50 µM
